Laboratory results reported in ChEMBL document CHEMBL4715933, “Identification of Potent Reverse Indazole Inhibitors for HPK1” (ACS Med Chem Lett, 2021).

Legend:
[1] = target: T1, Mitogen-activated protein kinase kinase kinase kinase 1 (Homo sapiens, UniProt Q92918); assay: Displacement of Tracer 222 from N-terminal GST-tagged human recombinant HPK1 (1 to 346 residues ) expressed in baculovirus-infected Sf9 cells incubated for 1 hr by HTRF lanthascreen binding assay
How it was run: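 Binding (tracer-displacement) format run with tracer at a concentration approximately equal to its Kd; IC50 derived from displacement.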

Homo sapiens [2] = organism: Homo sapiens; assay: Selectivity ratio of IC50 for CDK2 (unknown origin) by ATP competitive binding assay to IC50 for N-terminal GST-tagged human recombinant HPK1 (1 to 346 residues ) expressed in baculovirus-infected Sf9 cells by HTRF lanthascreen binding assay
How it was run: (§1)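 Ratio of off-target kinase IC50 (JAK1, JAK2 or CDK2) to HPK1 IC50. The off-target kinase assays were run at ATP approximately equal to Km(ATP). HPK1 IC50 came from the tracer-displacement assay with tracer at approximately Kd(tracer).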

[3] = Apparent permeability of compound in dog MDCKII cells; assay type: ADME, cell-based, Canis lupus familiaris, MDCK-II; conditions: MDCK
[4] = Volume of distribution in Wistar Han rat at 0.1 mg/kg, iv; assay type: ADME, organism-based; conditions: in vivo
How it was run: (§2)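 Male Wistar Han rats dosed intravenously at 0.1 mg/kg, given as a solution in DMSO/PEG400/H2O. Plasma PK parameters derived: total plasma clearance, volume of distribution, mean residence time and half-life. Unbound clearance accounts for plasma protein binding.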

[5] = Half life in Wistar Han rat at 0.1 mg/kg, iv; assay type: ADME, organism-based; conditions: in vivo; how it was run: as §2
[6] = Total Plasma clearance in Wistar Han rat at 0.1 mg/kg, iv; assay type: ADME, organism-based; how it was run: as §2
[7] = target: T1, Mitogen-activated protein kinase kinase kinase kinase 1; assay: Inhibition of HPK1 in human PBMC assessed as inhibition of SLP76 phosphorylation by ELISA
How it was run: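 Target-engagement assay in human peripheral blood mononuclear cells with ELISA readout of SLP76 phosphorylation. Total-cell IC50 reported. Unbound IC50 obtained by correcting for compound binding to the 10% FBS present in the assay medium.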

Homo sapiens [8] = organism: Homo sapiens; assay: Selectivity ratio of IC50 for JAK1 (unknown origin) by ATP competitive binding assay to IC50 for N-terminal GST-tagged human recombinant HPK1 (1 to 346 residues ) expressed in baculovirus-infected Sf9 cells by HTRF lanthascreen binding assay; how it was run: as §1
Homo sapiens [9] = organism: Homo sapiens; assay: Selectivity ratio of IC50 for JAK2 (unknown origin) by ATP competitive binding assay to IC50 for N-terminal GST-tagged human recombinant HPK1 (1 to 346 residues ) expressed in baculovirus-infected Sf9 cells by HTRF lanthascreen binding assay; how it was run: as §1
[10] = Unbound clearance in Wistar Han rat at 0.1 mg/kg, iv; assay type: ADME, organism-based; conditions: in vivo; how it was run: as §2
[11] = Mean residence time in Wistar Han rat at 0.1 mg/kg, iv; assay type: ADME, organism-based; conditions: in vivo; how it was run: as §2

T1 sequence (Q92918 whole entry, the tested form may be a part): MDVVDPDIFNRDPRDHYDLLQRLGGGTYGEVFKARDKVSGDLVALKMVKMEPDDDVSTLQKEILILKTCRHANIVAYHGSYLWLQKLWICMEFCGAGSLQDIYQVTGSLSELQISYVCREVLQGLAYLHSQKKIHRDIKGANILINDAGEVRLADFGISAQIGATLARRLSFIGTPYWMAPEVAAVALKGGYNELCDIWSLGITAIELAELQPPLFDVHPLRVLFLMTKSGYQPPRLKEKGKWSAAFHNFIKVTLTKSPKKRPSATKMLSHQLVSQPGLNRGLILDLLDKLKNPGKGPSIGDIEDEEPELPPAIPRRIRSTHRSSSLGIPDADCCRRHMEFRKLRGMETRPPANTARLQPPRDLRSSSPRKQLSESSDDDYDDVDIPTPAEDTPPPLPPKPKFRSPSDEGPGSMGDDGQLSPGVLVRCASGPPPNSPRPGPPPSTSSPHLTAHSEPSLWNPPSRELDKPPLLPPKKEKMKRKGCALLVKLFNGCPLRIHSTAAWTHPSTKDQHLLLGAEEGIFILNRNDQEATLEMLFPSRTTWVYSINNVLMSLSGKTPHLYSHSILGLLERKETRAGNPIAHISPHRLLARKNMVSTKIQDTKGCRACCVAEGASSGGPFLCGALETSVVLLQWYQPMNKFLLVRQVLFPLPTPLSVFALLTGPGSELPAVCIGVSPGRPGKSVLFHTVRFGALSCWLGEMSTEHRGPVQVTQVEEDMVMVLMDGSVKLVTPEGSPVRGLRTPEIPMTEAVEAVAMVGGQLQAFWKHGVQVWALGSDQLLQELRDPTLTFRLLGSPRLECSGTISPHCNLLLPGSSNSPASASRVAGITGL

Compound: Cc1cccc(F)c1-c1cc2c(cnn2-c2ccc(N3CCN(C)CC3)cc2)cc1C#N
- IC50 [1]: 28 nM
- Ratio IC50 (Homo sapiens [2]): 357
- Papp [3]: < 8 ×10⁻⁶ cm/s
- Vd [4]: 18 L/kg
- half-life [5]: 132 min
- clearance [6]: 151 mL/min/kg
- IC50 [7]: > 10 µM
- Ratio IC50 (Homo sapiens [8]): 357

Compound: CNC1CCN(c2cccc(-n3ncc4cnc(-c5c(F)cccc5OC)cc43)n2)CC1
- Ratio IC50 (Homo sapiens [9]): 90
- IC50 [1]: 17 nM
- Ratio IC50 (Homo sapiens [2]): 8.5
- Ratio IC50 (Homo sapiens [8]): 112

Compound: Cc1cccc(F)c1-c1ccc2cnn(-c3ccc(N4CCN(C)CC4)cc3)c2c1
- IC50 [1]: 1470 nM

Compound: COc1cccc(F)c1-c1cc2c(cn1)cnn2-c1cccc(N2CC[C@H](N(C)C)C2)n1
- Ratio IC50 (Homo sapiens [9]): 393
- IC50 [1]: 1.2 nM
- Ratio IC50 (Homo sapiens [2]): 281
- Papp [3]: 30 ×10⁻⁶ cm/s
- Vd [4]: 0.3 L/kg
- half-life [5]: 72 min
- clearance [6]: 4.8 mL/min/kg
- IC50 [7]: > 10 µM
- Ratio IC50 (Homo sapiens [8]): 3070

Compound: CN1CCN(c2ccc(-n3ncc4cnc(-c5ccccc5)cc43)cc2)CC1
- Ratio IC50 (Homo sapiens [9]): 12
- IC50 [1]: 826 nM
- Ratio IC50 (Homo sapiens [8]): 12

Compound: COc1cccc(F)c1-c1cc2c(cn1)cnn2-c1cccc(N2CCCCC2)n1
- Ratio IC50 (Homo sapiens [9]): 26
- IC50 [1]: 40 nM
- Ratio IC50 (Homo sapiens [2]): 43
- Ratio IC50 (Homo sapiens [8]): 252

Compound: Cc1cccc(C)c1-c1cc2c(cn1)cnn2-c1ccc(N2CCN(C)CC2)cc1
- Ratio IC50 (Homo sapiens [9]): 35
- IC50 [1]: 284 nM
- Ratio IC50 (Homo sapiens [2]): 35
- Ratio IC50 (Homo sapiens [8]): 35

Compound: COc1cccc(F)c1-c1cc2c(cn1)cnn2-c1cccc(N2CCOCC2)n1
- Ratio IC50 (Homo sapiens [9]): 18
- IC50 [1]: 34 nM
- Ratio IC50 (Homo sapiens [2]): 12
- Ratio IC50 (Homo sapiens [8]): 92

Compound: COc1cccc(F)c1-c1cc2c(cn1)cnn2-c1cccc(N)n1
- IC50 [1]: 518 nM

Compound: COc1ccncc1-c1cc2c(cn1)cnn2-c1ccc(N2CCN(C)CC2)cc1
- Ratio IC50 (Homo sapiens [9]): 83
- IC50 [1]: 120 nM
- Ratio IC50 (Homo sapiens [2]): 4
- Ratio IC50 (Homo sapiens [8]): 83

Compound: COc1cccc(F)c1-c1cc2c(cn1)cnn2-c1cccc(N2CCCC2=O)n1
- IC50 [1]: 213 nM

Compound: CNC(=O)N1CCN(c2cccc(-n3ncc4cnc(-c5c(F)cccc5OC)cc43)n2)CC1
- Ratio IC50 (Homo sapiens [9]): 32
- IC50 [1]: 11 nM
- Ratio IC50 (Homo sapiens [2]): 30
- Ratio IC50 (Homo sapiens [8]): 311

Compound: COc1cccc(F)c1-c1cc2c(cn1)cnn2-c1cccc(N2CCN(C)CC2)c1
- Ratio IC50 (Homo sapiens [9]): 25
- IC50 [1]: 408 nM
- Ratio IC50 (Homo sapiens [8]): 25

Compound: COc1cccc(F)c1-c1cc2c(cn1)cnn2-c1cccc(N2CC(N)C2)n1
- Ratio IC50 (Homo sapiens [9]): 24
- IC50 [1]: 32 nM
- Ratio IC50 (Homo sapiens [2]): 10
- Ratio IC50 (Homo sapiens [8]): 59

Compound: Cc1cccc(F)c1-c1cc2c(cn1)cnn2-c1cnn(C)c1
- IC50 [1]: 1090 nM

Compound: COc1cccc(F)c1-c1cc2c(cnn2-c2cccc(N3CCN(C)CC3)n2)cc1C#N
- CL free [10]: 19913 mL/min/kg
- Ratio IC50 (Homo sapiens [9]): 130
- IC50 [1]: 2 nM
- Ratio IC50 (Homo sapiens [2]): 115
- Papp [3]: < 14 ×10⁻⁶ cm/s
- Vd [4]: 2.3 L/kg
- half-life [5]: 186 min
- clearance [6]: 12 mL/min/kg
- IC50 [7]: > 10 µM
- Ratio IC50 (Homo sapiens [8]): 1320

Compound: Cc1ccccc1-c1cc2c(cn1)cnn2-c1ccc(N2CCN(C)CC2)cc1
- Ratio IC50 (Homo sapiens [9]): 24
- IC50 [1]: 410 nM
- Ratio IC50 (Homo sapiens [8]): 24

Compound: COC(=O)N1CCN(c2cccc(-n3ncc4cnc(-c5c(F)cccc5OC)cc43)n2)CC1
- Ratio IC50 (Homo sapiens [9]): 5
- IC50 [1]: 32 nM
- Ratio IC50 (Homo sapiens [2]): 11
- Ratio IC50 (Homo sapiens [8]): 65

Compound: C[C@@H]1CN(c2cc(-n3ncc4ccc(-c5cnn6c5OCCC6)cc43)ccn2)C[C@H](C)N1C
- MRT [11]: 2.6 h
- Ratio IC50 (Homo sapiens [9]): 7
- IC50 [1]: 1460 nM
- Vd [4]: 1.4 L/kg
- clearance [6]: 8.7 mL/min/kg
- Ratio IC50 (Homo sapiens [8]): 7

Compound: CN1CCN(c2cc(-c3n[nH]c4cnc(-c5cnn6c5CCC6)cc34)ccn2)CC1
- MRT [11]: 1.9 h
- Ratio IC50 (Homo sapiens [9]): 32
- IC50 [1]: 15 nM
- Vd [4]: 15 L/kg
- clearance [6]: 130 mL/min/kg
- Ratio IC50 (Homo sapiens [8]): 45

Compound: COc1cccc(F)c1-c1cc2c(cn1)cnn2-c1ccc(N2CCOCC2)cc1
- Ratio IC50 (Homo sapiens [9]): 99
- IC50 [1]: 101 nM
- Ratio IC50 (Homo sapiens [8]): 99

Compound: CNC1CCc2c1ccc(F)c2-c1cc2c(cn1)cnn2-c1ccc(N2CCN(C)CC2)cc1 (racemic)
- Ratio IC50 (Homo sapiens [9]): 52
- IC50 [1]: 193 nM
- Ratio IC50 (Homo sapiens [2]): 52
- Ratio IC50 (Homo sapiens [8]): 52

Compound: COc1cccc(F)c1-c1cc2c(cn1)cnn2-c1cccc(N2CCCC2)n1
- IC50 [1]: 109 nM

Compound: Cc1cccc(F)c1-c1cc2c(cn1)cnn2-c1ccc(N2CCN(C)CC2)cc1
- Ratio IC50 (Homo sapiens [9]): 83
- IC50 [1]: 121 nM
- Ratio IC50 (Homo sapiens [2]): 83
- Ratio IC50 (Homo sapiens [8]): 83

Compound: COc1cccc(F)c1-c1cc2c(cn1)cnn2-c1ccccc1
- Ratio IC50 (Homo sapiens [9]): 10
- IC50 [1]: 1050 nM
- Ratio IC50 (Homo sapiens [8]): 10

Compound: COc1cccc(F)c1-c1cc2c(cn1)cnn2-c1ccnc(N2CCN(C)CC2)n1
- Ratio IC50 (Homo sapiens [9]): 125
- IC50 [1]: 6.7 nM
- Ratio IC50 (Homo sapiens [2]): 10
- Ratio IC50 (Homo sapiens [8]): 1480

Compound: COc1cccc(F)c1-c1cc2c(cn1)cnn2-c1ccc(N2CCN(C)CC2)cc1
- Ratio IC50 (Homo sapiens [9]): 112
- IC50 [1]: 89 nM
- Ratio IC50 (Homo sapiens [2]): 112
- Ratio IC50 (Homo sapiens [8]): 112

Compound: COc1cccc(F)c1-c1cc2c(cn1)cnn2-c1ccnc(N2CCN(C)CC2)c1
- Ratio IC50 (Homo sapiens [9]): 61
- IC50 [1]: 60 nM
- Ratio IC50 (Homo sapiens [2]): 167
- Ratio IC50 (Homo sapiens [8]): 167

Compound: COc1cccc(F)c1-c1cc2c(cn1)cnn2-c1cc(Cl)cc(N2CCN(C)CC2)n1
- Ratio IC50 (Homo sapiens [9]): 134
- IC50 [1]: 1.8 nM
- Ratio IC50 (Homo sapiens [2]): 597
- Ratio IC50 (Homo sapiens [8]): 347

Compound: CCOc1cccc(F)c1-c1cc2c(cn1)cnn2-c1ccc(N2CCN(C)CC2)cc1
- Ratio IC50 (Homo sapiens [9]): 18
- IC50 [1]: 557 nM
- Ratio IC50 (Homo sapiens [2]): 18
- Ratio IC50 (Homo sapiens [8]): 18

Compound: COc1cccc(F)c1-c1cc2c(cn1)cnn2-c1cccc(N2CC3(CCCNC3)C2)n1
- Ratio IC50 (Homo sapiens [9]): 177
- IC50 [1]: 13 nM
- Ratio IC50 (Homo sapiens [2]): 45
- Ratio IC50 (Homo sapiens [8]): 792

Compound: CN1CCN(c2cc(-c3n[nH]c4ccc(-c5cnn6c5CCC6)cc34)ccn2)CC1
- MRT [11]: 1 h
- Ratio IC50 (Homo sapiens [9]): 1110
- IC50 [1]: 9.1 nM
- Vd [4]: 7.1 L/kg
- clearance [6]: 117 mL/min/kg
- Ratio IC50 (Homo sapiens [8]): 205

Compound: COc1cccc(-n2ncc3cnc(-c4c(F)cccc4OC)cc32)n1
- Ratio IC50 (Homo sapiens [9]): 21
- IC50 [1]: 103 nM
- Ratio IC50 (Homo sapiens [2]): 5
- Ratio IC50 (Homo sapiens [8]): 97

Compound: COc1cccc(F)c1-c1cc2c(cn1)cnn2-c1ccc(N2CCN(C)CC2)cn1
- Ratio IC50 (Homo sapiens [9]): 61
- IC50 [1]: 31 nM
- Ratio IC50 (Homo sapiens [2]): 77
- Ratio IC50 (Homo sapiens [8]): 95

Compound: COc1cccc(F)c1-c1cc2c(cn1)cnn2-c1cccc(N2CCNCC2)n1
- Ratio IC50 (Homo sapiens [9]): 204
- IC50 [1]: 3.8 nM
- Ratio IC50 (Homo sapiens [2]): 29
- Ratio IC50 (Homo sapiens [8]): 446
